Series [1] has as its target T1, Lanosterol 14-alpha demethylase (Homo sapiens, UniProt Q16850).
T1 sequence (Q16850 whole entry): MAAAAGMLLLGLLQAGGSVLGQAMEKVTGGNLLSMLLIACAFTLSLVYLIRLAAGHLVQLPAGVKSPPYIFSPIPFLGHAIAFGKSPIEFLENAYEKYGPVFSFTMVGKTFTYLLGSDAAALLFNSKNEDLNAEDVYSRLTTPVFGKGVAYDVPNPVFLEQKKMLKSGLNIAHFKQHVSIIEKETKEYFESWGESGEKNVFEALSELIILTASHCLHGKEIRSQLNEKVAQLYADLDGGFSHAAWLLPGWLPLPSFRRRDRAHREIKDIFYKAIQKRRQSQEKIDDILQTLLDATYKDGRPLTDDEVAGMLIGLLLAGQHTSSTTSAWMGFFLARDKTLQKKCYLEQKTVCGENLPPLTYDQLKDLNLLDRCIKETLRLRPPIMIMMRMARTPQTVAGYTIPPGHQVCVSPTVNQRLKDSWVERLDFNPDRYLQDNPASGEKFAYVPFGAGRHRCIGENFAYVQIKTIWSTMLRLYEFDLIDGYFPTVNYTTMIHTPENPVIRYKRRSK
The series can be described thus: Inhibition of human CYP51 expressed in Topp 3 cells by lanosterol demethylase assay. The format is cell-based. An outline of the steps: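 0.5 ml phosphate buffer pH 7.4 with KCN, NADPH regenerating system, 60 min at 37 °C. Triene product extracted and quantified by chromatography (ergosterol internal standard). IC50 read from plot of % activity remaining vs concentration.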

Series [2] deals with T1, Lanosterol 14-alpha demethylase. Nature of the series: Binding affinity to human CYP51.
Substrate in series [3]: CC(C)=CCC[C@@H](C)[C@H]1CC[C@@]2(C)C3=C(CC[C@]12C)[C@@]1(C)CC[C@H](O)C(C)(C)[C@@H]1CC3
The series can be described thus: Binding affinity to human reconstituted CYP51.

Some results are limits rather than exact numbers.

One may read the IC50 as the concentration that gives 50% inhibition. For orientation: Kd means the concentration at which binding is half-saturated. For orientation: Km means the concentration of substrate that gives half-maximal velocity.

`O=C(NC(Cc1ccccc1)C(=O)O)c1cc2cc(Cl)ccc2[nH]1` (stereo not given) displayed an IC50 in series [1] of more than 200 µM. Still for that read-out and setting: in the case of `CC(C)CCC[C@@H](C)[C@H]1CC[C@H]2[C@@H]3CC=C4C[C@@H](O)CC[C@]4(C)[C@H]3CC[C@]12C` [CHOLESTEROL] it was more than 200 µM; in that of `CC(=O)[C@H]1CC[C@H]2[C@@H]3CCC4=CC(=O)CC[C@]4(C)[C@H]3CC[C@]12C` [PROGESTERONE], more than 200 µM; in that of `c1ccc(-c2ccc(C(c3ccccc3)n3ccnc3)cc2)cc1` (stereo not given) [BIFONAZOLE], 0.342 µM. The same measure, in the same setting: in the case of `O=C(NC1(C(=O)N2CCC(O)CC2)CCCC1)c1cc2cc(Cl)ccc2[nH]1` it was 100 µM; in that of `O=C(N[C@@H](Cc1ccccc1)C(=O)N1CCC(O)CC1)c1cc2c([nH]1)CCCC2`, more than 200 µM. Still for that read-out and setting: as for `c1ccc2[nH]cnc2c1` [BENZIMIDAZOLE], the figure is more than 200 µM; as for `CC[C@H](C)C(=O)O[C@H]1C[C@@H](C)C=C2C=C[C@H](C)[C@H](CC[C@@H]3C[C@@H](O)CC(=O)O3)[C@H]21` [LOVASTATIN], more than 200 µM; as for `O=C(N[C@@H](Cc1ccc(O)cc1)C(=O)N1CCC(O)CC1)c1cc2cc(Cl)ccc2[nH]1`, 2.5 µM. `OC(c1ccccc1)(c1cncnc1)c1ccc(Cl)cc1Cl` (stereo not given) [TRIARIMOL] registered an IC50 in series [1] of more than 10 µM. The same measure, in the same setting: as for `O=C(N[C@@H](Cc1ccccc1Cl)C(=O)N1CCC(O)CC1)c1cc2cc(Cl)ccc2[nH]1` [ANALOGUE A], the figure is 0.3 µM; as for `O=C(N[C@@H](Cc1ccccc1)C(=O)N1CCC(O)CC1)c1cc2ccccc2[nH]1`, 0.91 µM. Molecule `O=C1C(CC[S+]([O-])c2ccccc2)C(=O)N(c2ccccc2)N1c1ccccc1` (stereo not given) [SULFINPYRAZONE] returned an IC50 in series [1] of more than 200 µM.

In turn, `CCCNC(=O)NS(=O)(=O)c1ccc(Cl)cc1` [CHLORPROPAMIDE] yielded an IC50 in series [1] of more than 200 µM. Still for that read-out and setting: in the case of `CC[C@H]1OC(=O)[C@H](C)[C@@H](O[C@H]2C[C@@](C)(OC)[C@@H](O)[C@H](C)O2)[C@H](C)[C@@H](O[C@@H]2O[C@H](C)C[C@H](N(C)C)[C@H]2O)[C@](C)(O)C[C@@H](C)C(=O)[C@H](C)[C@@H](O)[C@]1(C)O` [ERYTHROMYCIN] it was more than 200 µM; in that of `CCCCC/C=C\C/C=C\C/C=C\C/C=C\CCCC(=O)NCCO` [ANANDAMIDE], more than 200 µM.

In the case of `O=C(N[C@@H](Cc1cccnc1)C(=O)N1CCC(O)CC1)c1cc2cc(Cl)ccc2[nH]1`, in series [1], the IC50 was determined as 26 µM. Same read-out and setting: as for `CCCCNC(=O)NS(=O)(=O)c1ccc(C)cc1` [TOLBUTAMIDE], the figure is more than 200 µM; as for `O=C(NC(Cc1ccccc1)C(=O)N1CCC(O)CC1)c1ccc[nH]1` (stereo not given), more than 200 µM; as for `Clc1ccc(C2(Cn3cncn3)OCCO2)c(Cl)c1` [AZACONAZOLE], more than 10 µM. In series [1], `C[C@]12CC[C@H]3[C@@H](CCC4=CC(=O)CC[C@@]43C)[C@@H]1CC[C@@H]2O` [TESTOSTERONE] showed an IC50 of 50 µM. On the same count and under the same terms, as for `Clc1ccc(COC(Cn2ccnc2)c2ccc(Cl)cc2Cl)cc1` (stereo not given) [ECONAZOLE], the figure is 0.05 µM; as for `CCC(C)n1ncn(-c2ccc(N3CCN(c4ccc(OCC5COC(Cn6cncn6)(c6ccc(Cl)cc6Cl)O5)cc4)CC3)cc2)c1=O` (stereo not given) [ITRACONAZOLE], 3.6 µM. On the same count and under the same terms, in the case of `O=C(N[C@@H](Cc1c[nH]cn1)C(=O)N1CCC(O)CC1)c1cc2cc(Cl)ccc2[nH]1` it was 1.3 µM.

`Nc1ccc(S(=O)(=O)Nc2ccnn2-c2ccccc2)cc1` [SULFAPHENAZOLE]: in series [1], the IC50 was more than 200 µM. The same measure, in the same setting: in the case of `COC1=CC(=O)C[C@@H](C)[C@]12Oc1c(Cl)c(OC)cc(OC)c1C2=O` [GRISEOFULVIN] it was 50 µM.

With `Clc1ccccc1C(c1ccccc1)(c1ccccc1)n1ccnc1` [CLOTRIMAZOLE], half-maximal inhibition in series [1] (IC50) was put at 0.13 µM. In turn, `O=C(N[C@@H](Cc1ccccc1)C(=O)N1CCC(O)CC1)c1cc2cc(F)ccc2[nH]1` registered an IC50 in series [1] of 75 µM.

Consider `O=C(N[C@@H](Cc1ccccc1F)C(=O)N1CCC(O)CC1)c1cc2cc(Cl)ccc2[nH]1`, for which, in series [1], the IC50 stood at 0.8 µM.

Molecule `COc1ccc(C[C@H](NC(=O)c2cc3cc(Cl)ccc3[nH]2)C(=O)N2CCC(O)CC2)cc1` returned an IC50 in series [1] of 4.5 µM. Still for that read-out and setting: as for `CCCCC/C=C\C/C=C\C/C=C\C/C=C\CCCC(=O)O` [ARACHIDONIC ACID], the figure is more than 200 µM; as for `O=C(N[C@H](Cc1ccccc1)C(=O)N1CCC(O)CC1)c1cc2cc(Cl)ccc2[nH]1`, 100 µM; as for `Cc1cccc(N(C)C(=S)Oc2ccc3ccccc3c2)c1` [TOLNAFTATE], 50 µM.

With `CC(=O)N1CCN(c2ccc(OC[C@H]3CO[C@](Cn4ccnc4)(c4ccc(Cl)cc4Cl)O3)cc2)CC1` [KETOCONAZOLE], in series [2], binding was characterised by a dissociation constant (Kd) of 8 µM. For the same molecule, the IC50 in series [1] is 0.19 µM. In series [1], `O=C(N[C@@H](Cc1ccccc1)C(=O)N1CCC(O)CC1)c1cc2cc(Cl)ccc2[nH]1` registered a 50% inhibitory concentration (IC50) of 3.1 µM. Still for that read-out and setting: as for `CC(=O)[C@H]1CC[C@H]2[C@@H]3CC=C4C[C@@H](O)CC[C@]4(C)[C@H]3CC[C@]12C` [PREGNENOLONE], the figure is more than 200 µM; as for `CC(C)N1CCN(c2ccc(OC[C@H]3CO[C@](Cn4cncn4)(c4ccc(Cl)cc4Cl)O3)cc2)CC1` [TERCONAZOLE], 3 µM; as for `O=C(N[C@@H](Cc1ccc(F)cc1)C(=O)N1CCC(O)CC1)c1cc2cc(Cl)ccc2[nH]1`, 4 µM. Still for that read-out and setting: as for `O=C(N[C@@H](Cc1ccc(Cl)cc1)C(=O)N1CCC(O)CC1)c1cc2cc(Cl)ccc2[nH]1`, the figure is 9.7 µM; as for `CO[C@H]1/C=C/O[C@@]2(C)Oc3c(C)c(O)c4c(O)c(c(/C=N/N5CCN(C)CC5)c(O)c4c3C2=O)NC(=O)/C(C)=C\C=C\[C@H](C)[C@H](O)[C@@H](C)[C@@H](O)[C@@H](C)[C@H](OC(C)=O)[C@@H]1C` [RIFAMPIN], 30 µM. `Clc1ccc(COC(Cn2ccnc2)c2ccc(Cl)cc2Cl)c(Cl)c1` (stereo not given) [MICONAZOLE] came in with an IC50 in series [1] of 0.2 µM. Same read-out and setting: as for `Cn1cc[nH]c1=S` [METHIMAZOLE], the figure is more than 200 µM; as for `Cc1ncc([N+](=O)[O-])n1CCO` [METRONIDAZOLE], more than 200 µM.

B1: Lanosterol 14-alpha demethylase (Homo sapiens) (protein)
chain: T1 sequence (Q16850 whole entry)
Regarding B1, in series [3], the Km is 30 µM.

These data come from ChEMBL document CHEMBL1143822, “Three-dimensional quantitative structure-activity relationship analysis of human CYP51 inhibitors” (Drug Metab Dispos, 2007).
